ChEMBL document CHEMBL3797184, “Benzo[d]thiazol-2-yl(piperazin-1-yl)methanones as new anti-mycobacterial chemotypes: Design, synthesis, biological evaluation and 3D-QSAR studies” (Eur J Med Chem, 2016)
Converted amounts (≈) assume the structure as drawn.

What was measured:
[1] = system: Mycobacterium tuberculosis; experiment: Antitubercular activity against Mycobacterium tuberculosis H37Rv ATCC 27294 after 28 days by two-fold serial dilution method; format: functional; settings: for MIC: Mycobacterium tuberculosis, H37Rv ATCC 27294, 672 h
In short: (§1)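 NCCLS-recommended agar dilution run in triplicate against H37Rv ATCC 27294. Two-fold dilutions (50.0 to 0.4 µg/mL) in Middlebrook 7H11 agar with OADC. Inoculum came from fresh 7H11/OADC slants, adjusted to 1 mg/mL wet weight in 0.05% Tween 80 saline and diluted 10^-2 (~10^7 cfu/mL). 5 µL was spotted per tube, incubated at 37 °C and read at 28 days as MIC.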

[2] = system: Mycobacterium tuberculosis; experiment: Antitubercular activity against Mycobacterium tuberculosis clinical isolate by BACTEC 460 TB method; format: functional
[3] = Cytotoxicity against mouse RAW264.7 cells at 50 ug/ml after 72 hrs by MTT assay; format: cell-based; settings: read-out: INH
[4] = Therapeutic index, ratio of cytotoxicity against mouse RAW264.7 cells to antitubercular activity against Mycobacterium tuberculosis H37Rv ATCC 27294; format: cell-based; settings: read-out: TI
[5] = system: Mycobacterium tuberculosis; experiment: Antitubercular activity against Mycobacterium tuberculosis […] by microplate Alamar blue assay; format: functional
[6] = system: Mycobacterium tuberculosis; experiment: Antitubercular activity against Mycobacterium tuberculosis; format: functional; in short: as §1

CCOC(=O)c1nc2ccccc2s1 showed an MIC [1] of 121 µM (≈ 25 µg/mL).
Work on O=C(c1nc2ccccc2s1)N1CCSCC1 yielded an MIC [1] of 94.6 µM (≈ 25 µg/mL).
For Cc1c(CN2CCN(C)CC2)cc(-c2ccc(Cl)cc2)n1-c1ccc(Cl)cc1, the MIC [2] was 1.5 µg/mL (≈ 3.62 µM).
For O=C(c1nc2cc(Cl)ccc2s1)N1CCN(c2cnccn2)CC1, the cytotoxicity at 72 h, 50 ug/ml [3] was 54.9%, the “-logMIC” value [1] was 4.76 and the MIC [1] was 17.4 µM (≈ 6.25 µg/mL).
With O=C(c1nc2ccccc2s1)N1CCN(c2ccncc2)CC1 the cytotoxicity at 72 h, 50 ug/ml [3] was 62%, the “-logMIC” value [1] was 5.02 and the MIC [1] was 9.63 µM (≈ 3.12 µg/mL).
In the case of O=C(c1nc2cc(Cl)ccc2s1)N1CCN(C(c2ccccc2)c2ccccc2)CC1, the cytotoxicity at 72 h, 50 ug/ml [3] is reported as 52.9%, the “-logMIC” value [1] is reported as 5.76 and the MIC [1] is reported as 1.74 µM (≈ 0.78 µg/mL).
For COc1ccc(N2CCN(C(=O)c3nc4ccccc4s3)CC2)cc1, the “-logMIC” value [1] was 4.45 and the MIC [1] was 35.4 µM (≈ 12.5 µg/mL).
With CC(=O)c1ccc(N2CCN(C(=O)c3nc4ccccc4s3)CC2)cc1 the cytotoxicity at 72 h, 50 ug/ml [3] was 62.3%, the “-logMIC” value [1] was 5.37 and the MIC [1] was 4.27 µM (≈ 1.56 µg/mL).
Molecule CCOC(=O)c1nc2cc(Cl)ccc2s1 has a cytotoxicity at 72 h, 50 ug/ml [3] of 37.4% and an MIC [1] of 12.9 µM (≈ 3.13 µg/mL).
In the case of COc1ccccc1N1CCN(C(=O)c2nc3cc(Cl)ccc3s2)CC1, the cytotoxicity at 72 h, 50 ug/ml [3] is reported as 63.4%, the “-logMIC” value [1] is reported as 5.09 and the MIC [1] is reported as 8.06 µM (≈ 3.13 µg/mL).
In the case of CC(=O)c1ccc(N2CCN(C(=O)c3nc4cc(C(F)(F)F)ccc4s3)CC2)cc1, the cytotoxicity at 72 h, 50 ug/ml [3] is reported as 30.6%, the “-logMIC” value [1] is reported as 4.84 and the MIC [1] is reported as 14.4 µM (≈ 6.25 µg/mL).
For COc1ccccc1N1CCN(C(=O)c2nc3ccccc3s2)CC1, the cytotoxicity at 72 h, 50 ug/ml [3] was 53.4%, the “-logMIC” value [1] was 5.05 and the MIC [1] was 8.84 µM (≈ 3.12 µg/mL).
For O=C(c1nc2ccccc2s1)N1CCN(c2ccccc2)CC1, the cytotoxicity at 72 h, 50 ug/ml [3] was 67.2%, the “-logMIC” value [1] was 5.32 and the MIC [1] was 4.82 µM (≈ 1.56 µg/mL).
Molecule COc1ccccc1N1CCN(C(=O)c2nc3cc(C(F)(F)F)ccc3s2)CC1 has an MIC [1] of 59.3 µM (≈ 25 µg/mL).
For O=C(c1nc2cc(C(F)(F)F)ccc2s1)N1CCOCC1, the cytotoxicity at 72 h, 50 ug/ml [3] was 24.6%, the MIC [1] was 2.47 µM (≈ 0.781 µg/mL) and the selectivity ratio [4] was > 60.
O=C(c1nc2cc(Cl)ccc2s1)N1CCOCC1 gave a cytotoxicity at 72 h, 50 ug/ml [3] of 26.1% and an MIC [1] of 22.1 µM (≈ 6.25 µg/mL).
In the case of CCOC(=O)c1nc2cc(C(F)(F)F)ccc2s1, the cytotoxicity at 72 h, 50 ug/ml [3] is reported as 29.1% and the MIC [1] is reported as 22.7 µM (≈ 6.25 µg/mL).
In the case of O=C(c1nc2cc(C(F)(F)F)ccc2s1)N1CCN(c2ccccc2)CC1, the MIC [1] is reported as 31.9 µM (≈ 12.5 µg/mL).
For O=C(c1nc2cc(Cl)ccc2s1)N1CCN(c2ccccc2)CC1, the cytotoxicity at 72 h, 50 ug/ml [3] was 41.2%, the “-logMIC” value [1] was 4.76 and the MIC [1] was 17.5 µM (≈ 6.25 µg/mL).
In the case of O=C(c1nc2cc(C(F)(F)F)ccc2s1)N1CCN(c2ccncc2)CC1, the cytotoxicity at 72 h, 50 ug/ml [3] is reported as 17.5%, the “-logMIC” value [1] is reported as 5.1 and the MIC [1] is reported as 7.96 µM (≈ 3.12 µg/mL).
For COc1ccc(N2CCN(C(=O)c3nc4cc(C(F)(F)F)ccc4s3)CC2)cc1, the cytotoxicity at 72 h, 50 ug/ml [3] was 19.4%, the “-logMIC” value [1] was 5.13 and the MIC [1] was 7.42 µM (≈ 3.13 µg/mL).
With CC(=O)c1ccc(N2CCN(C(=O)c3nc4cc(Cl)ccc4s3)CC2)cc1 the cytotoxicity at 72 h, 50 ug/ml [3] was 30.8%, the “-logMIC” value [1] was 5.41 and the MIC [1] was 3.9 µM (≈ 1.56 µg/mL).
In the case of CN1CCN(C(=O)c2nc3cc(C(F)(F)F)ccc3s2)CC1, the cytotoxicity at 72 h, 50 ug/ml [3] is reported as 12.6%, the “-logMIC” value [1] is reported as 4.72 and the MIC [1] is reported as 19 µM (≈ 6.25 µg/mL).
In the case of O=C(c1nc2cc(C(F)(F)F)ccc2s1)N1CCCCC1, the MIC [1] is reported as 39.8 µM (≈ 12.5 µg/mL).
In the case of CC(=O)N1CCN(C(=O)c2nc3cc(C(F)(F)F)ccc3s2)CC1, the cytotoxicity at 72 h, 50 ug/ml [3] is reported as 20.2%, the “-logMIC” value [1] is reported as 5.36 and the MIC [1] is reported as 4.37 µM (≈ 1.56 µg/mL).
For CN1CCN(C(=O)c2nc3cc(Cl)ccc3s2)CC1, the MIC [1] was 84.5 µM (≈ 25 µg/mL).
O=C(c1nc2ccccc2s1)N1CCCCC1 gave an MIC [1] of 101 µM (≈ 25 µg/mL).
With COc1ccc(N2CCN(C(=O)c3nc4cc(Cl)ccc4s3)CC2)cc1 the cytotoxicity at 72 h, 50 ug/ml [3] was 42.8%, the “-logMIC” value [1] was 5.09 and the MIC [1] was 8.06 µM (≈ 3.13 µg/mL).
For O=C(c1nc2cc(Cl)ccc2s1)N1CCN(c2ccncc2)CC1, the “-logMIC” value [1] was 4.46 and the MIC [1] was 34.8 µM (≈ 12.5 µg/mL).
In the case of O=C(c1nc2cc(C(F)(F)F)ccc2s1)N1CCN(c2cnccn2)CC1, the cytotoxicity at 72 h, 50 ug/ml [3] is reported as 28.1%, the “-logMIC” value [1] is reported as 5.1 and the MIC [1] is reported as 7.94 µM (≈ 3.12 µg/mL).
CN1CCN(/N=C\c2cc(C(F)(F)F)nc3c(C(F)(F)F)cccc23)CC1 showed an MIC [5] of 3.56 µg/mL (≈ 9.12 µM).
In the case of CC(=O)N1CCN(C(=O)c2nc3cc(Cl)ccc3s2)CC1, the “-logMIC” value [1] is reported as 4.41 and the MIC [1] is reported as 38.6 µM (≈ 12.5 µg/mL).
For CN1CCN(C(=O)c2nc3ccccc3s2)CC1, the cytotoxicity at 72 h, 50 ug/ml [3] was 52.1%, the “-logMIC” value [1] was 4.92 and the MIC [1] was 12 µM (≈ 3.13 µg/mL).
In the case of O=C(c1nc2ccccc2s1)N1CCN(c2cnccn2)CC1, the cytotoxicity at 72 h, 50 ug/ml [3] is reported as 65.3%, the “-logMIC” value [1] is reported as 4.72 and the MIC [1] is reported as 19.2 µM (≈ 6.25 µg/mL).
In the case of O=C(c1nc2ccccc2s1)N1CCN(C(c2ccccc2)c2ccccc2)CC1, the cytotoxicity at 72 h, 50 ug/ml [3] is reported as 60.7%, the “-logMIC” value [1] is reported as 5.72 and the MIC [1] is reported as 1.89 µM (≈ 0.782 µg/mL).
Work on O=C(c1nc2ccccc2s1)N1CCOCC1 yielded a cytotoxicity at 72 h, 50 ug/ml [3] of 36.2% and an MIC [1] of 6.28 µM (≈ 1.56 µg/mL).
In the case of O=C(c1nc2cc(Cl)ccc2s1)N1CCCCC1, the MIC [1] is reported as 44.5 µM (≈ 12.5 µg/mL).
For O=C(c1nc2cc(C(F)(F)F)ccc2s1)N1CCN(C(c2ccccc2)c2ccccc2)CC1, the MIC [1] was 51.9 µM (≈ 25 µg/mL).
O=C(c1nc2cc(Cl)ccc2s1)N1CCSCC1 showed a cytotoxicity at 72 h, 50 ug/ml [3] of 62.5% and an MIC [1] of 20.9 µM (≈ 6.25 µg/mL).
With CC(C)C(NC(=O)OCC1c2ccccc2-c2ccccc21)C(=O)O/N=C1\c2ccccc2-c2c1c(N1CCN(c3ccccn3)CC1)nc1ccc(Br)cc21 (stereo not drawn) the MIC [6] was 1.47 µg/mL (≈ 1.82 µM).
In the case of CC(=O)N1CCN(C(=O)c2nc3ccccc3s2)CC1, the cytotoxicity at 72 h, 50 ug/ml [3] is reported as 48.8%, the “-logMIC” value [1] is reported as 5.27 and the MIC [1] is reported as 5.39 µM (≈ 1.56 µg/mL).
For O=C(c1nc2cc(C(F)(F)F)ccc2s1)N1CCSCC1, the cytotoxicity at 72 h, 50 ug/ml [3] was 18.1%, the MIC [1] was 2.35 µM (≈ 0.781 µg/mL) and the selectivity ratio [4] was > 60.
CC[C@@H](CO)NCCN[C@@H](CC)CO [ETHAMBUTOL] gave an MIC [1] of 7.64 µM (≈ 1.56 µg/mL).
Work on NNC(=O)c1ccncc1 [ISONIAZID] yielded an MIC [1] of 0.72 µM (≈ 0.0987 µg/mL).
NC(=O)c1cnccn1 [PYRAZINAMIDE] gave an MIC [1] of 50.8 µM (≈ 6.25 µg/mL).
CO[C@H]1/C=C/O[C@@]2(C)Oc3c(C)c(O)c4c(O)c(c(/C=N/N5CCN(C)CC5)c(O)c4c3C2=O)NC(=O)/C(C)=C\C=C\[C@H](C)[C@H](O)[C@@H](C)[C@@H](O)[C@@H](C)[C@H](OC(C)=O)[C@@H]1C [RIFAMPIN] gave an MIC [1] of 0.24 µM (≈ 0.198 µg/mL).
